The inhibition is the percentage by which the read-out fell short of the control. Read a low inhibition as little suppression.

These results are taken from ChEMBL document CHEMBL1148976, “Hypoxia-inducible factor-1 activation by (-)-epicatechin gallate: potential adverse effects of cancer chemoprevention with high-dose green tea extracts” (J Nat Prod, 2004).

In data set [1] the test system is T47D. In words: Induction of CDKN1A mRNA expression in human T47D cells under normoxic condition at 100 uM after 16 hrs by RT-PCR. The class given is functional, cell-based. Summed up: (§1)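 T47D cells, pretreated 30 min, then 16 h under normoxia or hypoxia (1% O2). Total RNA extracted immediately after treatment, checked by absorbance and agarose gel. Target mRNA measured by quantitative real-time RT-PCR, normalized to 18S rRNA, relative expression by ΔΔCT method. Mean ± SD from one representative experiment in triplicate.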

The target in data set [2] is Hypoxia-inducible factor 1-alpha (Homo sapiens) (UniProt Q16665). In words: Induction of HIF1alpha protein in human T47D cells under normoxic condition at 100 uM after 4 hrs by Western blot analysis in presence of 300 uM iron(2). The format is cell-based. Summed up:
(§2)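 T47D cells (10 million per 100 mm plate, 10% FBS DMEM/F12) are plated and left overnight. Test compound, with or without iron salt, ascorbate or Trolox, is added for 30 min at 37 °C. Cells then stand 4 h under normoxia (5% CO2:95% air) or hypoxia (5% CO2:1% O2:94% N2). Nuclear extracts are probed for HIF-1α and HIF-1β by Western blot.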
(Immunoblotting shows a protein as a band on a membrane.)

The target in data set [3] is Hypoxia inducible factors; HIF-1-alpha, HIF-2-alpha (Homo sapiens) (UniProt Q16665+Q99814). In words: Inhibition of hypoxia-induced HIF1 activation in human T47D cells expressing pTK-HRE-luc gene at 100 uM by luciferase reporter assay. The class given is cell-based. In short, it runs like this: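 T47D cells co-transfected by electroporation with pTK-HRE3-luc and pRL-TK. Compound at 100 μM, then hypoxia (1% O2). Dual luciferase read-out, firefly normalized to Renilla. Value is % inhibition of hypoxic HIF-1 activation. pGL3-Control reporter cells used as specificity control.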
Background: In a reporter assay the amount or activity of a reporter protein is the signal.

For data set [4], the target named is Aryl hydrocarbon receptor nuclear translocator (Homo sapiens) (UniProt P27540). In words: Induction of HIF1beta protein in human T47D cells under normoxic condition at 100 uM after 4 hrs by Western blot analysis. The class given is cell-based. In short, it runs like this:
as §2

In data set [5] the test system is T47D. In words: Induction of GLUT1 mRNA expression in human T47D cells under normoxic condition at 100 uM after 16 hrs by RT-PCR. The format is functional, cell-based. Summed up:
as §1

The subject of data set [6] is T47D. In words: Decrease in hypoxia-induced HIF1alpha mRNA expression in human T47D cells at 100 uM after 16 hrs by RT-PCR. The format is functional, cell-based. In short, it runs like this: as §1
The target in data set [7] is Aryl hydrocarbon receptor nuclear translocator (Homo sapiens) (UniProt P27540). In words: Induction of HIF1beta protein in human T47D cells under normoxic condition at 100 uM after 4 hrs by Western blot analysis in presence of ascorbate. The format is cell-based. In short, it runs like this: as §2
Aryl hydrocarbon receptor nuclear translocator (Homo sapiens), sequence (P27540 whole entry): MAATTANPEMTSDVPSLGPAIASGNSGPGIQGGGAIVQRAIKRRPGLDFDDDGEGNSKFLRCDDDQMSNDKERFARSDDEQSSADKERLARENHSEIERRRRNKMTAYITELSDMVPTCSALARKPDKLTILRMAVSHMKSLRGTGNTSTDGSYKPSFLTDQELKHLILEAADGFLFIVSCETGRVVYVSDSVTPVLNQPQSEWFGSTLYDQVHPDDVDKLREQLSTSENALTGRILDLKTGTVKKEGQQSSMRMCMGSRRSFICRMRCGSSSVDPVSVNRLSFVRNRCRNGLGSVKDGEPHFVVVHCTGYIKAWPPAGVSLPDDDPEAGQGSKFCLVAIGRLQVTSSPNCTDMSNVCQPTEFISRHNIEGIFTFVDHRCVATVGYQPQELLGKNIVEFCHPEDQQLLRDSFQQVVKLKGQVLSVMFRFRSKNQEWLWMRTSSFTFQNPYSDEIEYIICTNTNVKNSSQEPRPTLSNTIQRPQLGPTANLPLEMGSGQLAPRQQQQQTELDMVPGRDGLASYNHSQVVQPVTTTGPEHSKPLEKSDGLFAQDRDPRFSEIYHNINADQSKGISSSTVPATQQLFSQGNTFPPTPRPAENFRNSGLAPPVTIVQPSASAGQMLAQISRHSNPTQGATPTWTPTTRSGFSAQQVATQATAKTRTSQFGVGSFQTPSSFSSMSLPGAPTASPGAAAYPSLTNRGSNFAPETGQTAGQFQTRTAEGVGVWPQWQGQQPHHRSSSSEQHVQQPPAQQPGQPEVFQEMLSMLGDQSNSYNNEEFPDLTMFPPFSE
For data set [8] the target is unchanged. In words: Induction of HIF1beta protein in human T47D cells under normoxic condition at 100 uM after 4 hrs by Western blot analysis in presence of 150 uM iron(3). The format is cell-based. Summed up: as §2
Data set [9] has as its system T47D. In words: Increase in HIF1alpha mRNA expression in human T47D cells under normoxic condition at 100 uM after 16 hrs by RT-PCR. The class given is functional, cell-based. In short, it runs like this:
as §1

For data set [10], the system named is T47D. Briefly: Induction of HIF1 activation in human T47D cells under normoxic condition at 100 uM in presence of 50 uM iron(3). The class given is cell-based. Summed up: (§3)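 T47D cells transiently co-transfected by electroporation with pTK-HRE3-luc (50 μg mL−1) and pRL-TK (5 μg mL−1). Read-out is dual luciferase, with firefly normalized to Renilla. Incubation runs 16 h under normoxia. Iron salt or ascorbate is added with test compound (100 μM). Data come from one representative experiment in quadruplicate, mean ± SD, p <0.05 versus control.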

In data set [11] the test system is T47D. Briefly: Induction of HIF1 activation in human T47D cells expressing pTK-HRE-luc gene under normoxic condition at 100 uM after 16 hrs by luciferase reporter assay relative to control. The class given is cell-based. Summed up:
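T47D cells transiently co-transfected by electroporation with pTK-HRE3-luc (50 μg mL−1) and pRL-TK (5 μg mL−1). Compound at 100 μM under normoxia (5% CO2:95% air, 37 °C) for 16 h. Dual luciferase read-out, firefly normalized to Renilla, expressed as fold over control. pGL3-Control transfected cells run as counter-check.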

Data set [12] deals with Aryl hydrocarbon receptor nuclear translocator (Homo sapiens) (UniProt P27540). In words: Induction of HIF1beta protein in human T47D cells under normoxic condition at 100 uM after 4 hrs by Western blot analysis in presence of 300 uM iron(2). The format is cell-based. Summed up:
as §2

In data set [13] the test system is T47D. In words: Induction of HIF1 activation in human T47D cells under normoxic condition at 100 uM in presence of 300 uM iron(2). The format is cell-based. Summed up:
as §3

For data set [14], the target named is Hypoxia-inducible factor 1-alpha (Homo sapiens) (UniProt Q16665). Briefly: Induction of HIF1alpha protein in human T47D cells under normoxic condition at 100 uM after 4 hrs by Western blot analysis in presence of 100 uM iron(2). The class given is cell-based. Summed up:
as §2

Data set [15] deals with T47D. Briefly: Inhibition of hypoxia-induced GLUT1 mRNA expression in human T47D cells at 100 uM after 16 hrs by RT-PCR. The format is functional, cell-based. In short, it runs like this:
as §1

Data set [16] addresses Hypoxia-inducible factor 1-alpha (Homo sapiens) (UniProt Q16665). Briefly: Induction of HIF1alpha protein in human T47D cells under normoxic condition at 100 uM after 4 hrs by Western blot analysis. The class given is cell-based. Summed up: as §2
Data set [17] has the same target. In words: Inhibition of hypoxia-induced increase in HIF1alpha protein in human T47D cells at 100 uM after 4 hrs by Western blot analysis. The class given is cell-based. Summed up: as §2
The test system of data set [18] is T47D. Briefly: Induction of VEGF mRNA expression in human T47D cells under normoxic condition at 100 uM after 16 hrs by RT-PCR. The class given is functional, cell-based. Summed up:
as §1

Data set [19] addresses Hypoxia-inducible factor 1-alpha (Homo sapiens) (UniProt Q16665). In words: Induction of HIF1alpha protein in human T47D cells under normoxic condition at 100 uM after 4 hrs by Western blot analysis in presence of 150 uM iron(3). The format is cell-based. Summed up: as §2
For data set [20] the target is unchanged. In words: Induction of HIF1alpha protein in human T47D cells under normoxic condition at 100 uM after 4 hrs by Western blot analysis in presence of ascorbate. The class given is cell-based. In short, it runs like this:
as §2

Data set [21] concerns T47D. Briefly: Inhibition of hypoxia-induced VEGF mRNA expression in human T47D cells at 100 uM after 16 hrs by RT-PCR. The format is functional, cell-based. In short, it runs like this:
as §1

The subject of data set [22] is T47D. Briefly: Induction of HIF1 activation in human T47D cells under normoxic condition at 100 uM by luciferase reporter gene assay in presence of ascorbate. The class given is cell-based. In short, it runs like this: as §3
For data set [23], the system named is T47D. In words: Induction of HIF1 activation in human T47D cells under normoxic condition at 100 uM in presence of 150 uM iron(3). The class given is cell-based. Summed up: as §3
In data set [24] the target is Hypoxia-inducible factor 1-alpha (Homo sapiens) (UniProt Q16665). Briefly: Induction of HIF1alpha protein in human T47D cells under normoxic condition at 100 uM after 4 hrs by Western blot analysis in presence of trolox. The class given is cell-based. Summed up: as §2
Hypoxia-inducible factor 1-alpha (Homo sapiens), sequence (Q16665 whole entry, looked up): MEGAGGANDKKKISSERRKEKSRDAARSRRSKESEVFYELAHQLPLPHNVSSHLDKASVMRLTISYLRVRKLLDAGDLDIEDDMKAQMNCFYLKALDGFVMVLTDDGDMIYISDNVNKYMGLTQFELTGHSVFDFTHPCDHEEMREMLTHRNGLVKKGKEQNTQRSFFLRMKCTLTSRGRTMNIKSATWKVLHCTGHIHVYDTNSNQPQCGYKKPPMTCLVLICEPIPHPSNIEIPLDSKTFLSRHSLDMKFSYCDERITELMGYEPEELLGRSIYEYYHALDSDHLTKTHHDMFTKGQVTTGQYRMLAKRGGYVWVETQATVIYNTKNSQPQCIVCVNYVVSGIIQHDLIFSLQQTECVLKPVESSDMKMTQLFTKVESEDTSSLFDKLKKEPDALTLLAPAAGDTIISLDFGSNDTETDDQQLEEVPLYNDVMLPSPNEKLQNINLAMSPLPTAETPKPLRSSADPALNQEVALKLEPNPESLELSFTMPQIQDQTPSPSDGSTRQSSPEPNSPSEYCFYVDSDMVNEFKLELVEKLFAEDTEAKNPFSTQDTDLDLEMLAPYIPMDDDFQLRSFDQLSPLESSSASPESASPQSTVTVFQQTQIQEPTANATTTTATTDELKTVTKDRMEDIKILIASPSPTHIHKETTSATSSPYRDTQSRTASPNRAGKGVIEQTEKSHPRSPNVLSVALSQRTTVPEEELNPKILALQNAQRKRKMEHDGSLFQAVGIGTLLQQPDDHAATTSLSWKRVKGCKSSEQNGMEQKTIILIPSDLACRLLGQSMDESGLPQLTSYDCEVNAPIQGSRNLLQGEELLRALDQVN
Data set [25] concerns T47D. In words: Induction of HIF1 activation in human T47D cells under normoxic condition at 100 uM in presence of 100 uM iron(2). The format is cell-based. In short, it runs like this: as §3
Data set [26] is described as follows: Chemical stability in DMEM/F12 medium in presence of fetal calf serum. The settings on record: cattle. The format is physicochemical. Summed up:
(§4)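 Compound added at 100 μM final in serum-free DMEM/F12 with Pen/Strep to medium with 5% FBS, with or without T47D cells, 30 min, then hypoxia (1% O2) 16 h. Other samples: cell-free medium with or without antibiotics. Conditioned medium extracted; normal-phase TLC on silica gel G with UV254 indicator, UV254 quenching read-out. Extraction control: compound mixed with medium immediately before extraction.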

The nature of data set [27]: Aqueous stability of the compound. The class given is physicochemical. The settings on record: buffer. In short, it runs like this: as §4

The structures appear in SMILES notation. Activity calls are given as the source filed them. The rule behind the calls is not given here.

Consider `O=C(O[C@@H]1Cc2c(O)cc(O)cc2O[C@@H]1c1ccc(O)c(O)c1)c1cc(O)c(O)c(O)c1`, for which the outcome (in the data set with T47D [1]; in the data set with T47D [5]; in data set [7]; in [8]; in data set [12]; in [16]) was Active. The outcome (in data set [17]; in the data set on T47D [18]; in [24]) was Active. Also, the result (in data set [2]; in [4]; with T47D [6]; in the data set on T47D [9]; in the data set on T47D [10]; in the data set with T47D [13]) was inactive. Moreover, the outcome (in data set [14]; in the data set on T47D [15]; in data set [19]; in [20]; with T47D [21]; in the data set on T47D [22]) was inactive. The result in the data set with T47D [23] was inactive. In data set [3], the inhibition worked out at 79%. The molecule further gave a fold change (FC) in the data set on T47D [11] of 16.8.

For the molecule `CC(=O)N(O)CCCCCNC(=O)CCC(=O)N(O)CCCCCNC(=O)CCC(=O)N(O)CCCCCN`, the result in the data set on T47D [13] and in the data set with T47D [25] was inactive.

Take `Cc1c(C)c2c(c(C)c1O)CCC(C)(C(=O)O)O2` (configuration not stated): the result in [4] and in data set [16] was inactive.

As to `O=C(O[C@@H]1Cc2c(O)cc(O)cc2O[C@@H]1c1cc(O)c(O)c(O)c1)c1cc(O)c(O)c(O)c1` [EPIGALOCATECHIN GALLATE], in data set [3], the outcome was inactive. Besides, the Stability result in [26] and in [27] was “Unstable” throughout. In addition, the fold change (FC) in the data set on T47D [11] was 3.6.
